Source: PubChem BioAssay
KCNK9 inh: human KCNK9 channel inhibition; Q9NPC2; HEK293 KCNK9, FluxOR thallium flux fluorescence; stronger effect = lower value; B-score at 10 µM; actives 1.2% (n = 310,000);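 active = ratio B-score over 3 SD below the library mean, with starting fluorescence within 5 SD of its mean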;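 note: negative B-score means less thallium flux so channel inhibition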
hERG protect: shields human hERG channel from block by proarrhythmic agents; actives 0.51% (n = 310,000); AID 1511; activation (rescue from dofetilide block), less the hit threshold, % at 10 µM; Q12809; CHO-hERG, FluxOR thallium flux, dofetilide IC70 present;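 active = activation above the mean of controls blocked by dofetilide plus 5 SD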;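 note: thallium influx through hERG after potassium depolarization seen as dye fluorescence rise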
KCNQ1 block: inhibitors of human KCNQ1 potassium channel; P51787; CHO-K1 KCNQ1, FluxOR thallium flux fluorescence; stronger effect = higher value; B-score at 10 µM; actives 1.3% (n = 310,000);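 active = compounds whose thallium flux B-score, printed positive for inhibition, exceeds three library SD while starting fluorescence stays within three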;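 note: channel opened by potassium depolarization with thallium stimulus after 20 min compound exposure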
Target sequence (P51787 whole entry, looked up): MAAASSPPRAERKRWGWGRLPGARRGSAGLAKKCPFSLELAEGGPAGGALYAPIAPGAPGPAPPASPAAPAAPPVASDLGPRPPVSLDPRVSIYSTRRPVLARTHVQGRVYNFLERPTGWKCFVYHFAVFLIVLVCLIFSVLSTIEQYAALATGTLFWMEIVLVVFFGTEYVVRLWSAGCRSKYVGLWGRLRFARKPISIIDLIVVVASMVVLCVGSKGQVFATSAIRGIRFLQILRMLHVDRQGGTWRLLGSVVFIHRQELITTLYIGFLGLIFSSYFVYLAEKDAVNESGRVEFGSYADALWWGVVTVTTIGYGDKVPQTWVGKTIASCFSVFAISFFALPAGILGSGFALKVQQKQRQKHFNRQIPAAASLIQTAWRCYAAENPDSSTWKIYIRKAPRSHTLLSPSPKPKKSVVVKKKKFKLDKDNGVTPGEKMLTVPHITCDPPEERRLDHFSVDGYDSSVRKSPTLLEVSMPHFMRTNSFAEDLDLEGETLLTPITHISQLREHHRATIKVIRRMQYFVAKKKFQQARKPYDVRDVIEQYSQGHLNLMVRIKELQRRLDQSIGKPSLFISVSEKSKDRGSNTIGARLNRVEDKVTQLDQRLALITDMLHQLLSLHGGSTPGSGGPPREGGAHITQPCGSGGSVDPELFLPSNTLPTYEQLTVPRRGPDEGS
KCNQ1 act: potentiates or activates the human KCNQ1 potassium channel. B-score at 10 µM. actives 0.35% (n = 310,000). AID 2648. CHO-K1 KCNQ1, thallium flux FluxOR fluorescence; stronger effect = higher value;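 active = fluorescence ratio B-score, a plate-corrected score, at least three library SD, with initial intensity B-score within 5 SD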
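System: CHO-K1 cells stably expressing KCNQ1 / Medium: assay buffer for compound exposure, DMSO matched across wells / Reagent: thallium- and potassium-containing depolarizing buffer / Compound: one concentration, matched DMSO / Incubation: 20 min compound pretreatment at room temperature / Measured by: kinetic FluxOR fluorescence, 10 s baseline plus 110 s post-stimulus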
KCNK3 block: human KCNK3 channel inhibition, primary screen; O14649; AID 602410; CHO-KCNK3 thallium flux, FluxOR fluorescence; stronger effect = lower value; B-score at 10 µM; actives 0.84% (n = 340,000);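 active = B-score under library mean minus 4 SD, starting fluorescence ratio at most library mean plus 5 SD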;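 note: more negative B-score means stronger inhibition of thallium flux through KCNK3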
KCNK9 inh conf: human KCNK9 inhibitor confirmation. shares compounds with KCNK9 inh. HEK293 KCNK9 cells, FluxOR thallium flux fluorescence. inhibition, % at 10 µM. actives 43% (n = 4,900);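 active = thallium signal inhibited by more than 5 SD of the compound-free buffer control wells, on both duplicate plates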;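 note: 0% = assay buffer control wells without compound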
Kir21 sel: mouse Kir2.1 off-target activity of KCNK9 modulators | shares compounds with KCNK9 inh | Kir2.1 cells, FluxOR thallium flux fluorescence | inhibition, % at 10 µM | actives 4% (n = 4,900);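 active = thallium signal drop more than 5 SD beyond the mean of the no-compound control wells, seen in both duplicate plates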;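 note: signal is fluorescence rise after thallium addition divided by baseline fluorescence; plate controls were assay buffer only for no effect and full block by chlorpromazine control for full effect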
HEK293 Tl ctr: second check of KCNK9 modulator effects in non-induced HEK293 cells | FluxOR thallium flux | inhibition, % at 10 µM | shares compounds with KCNK9 inh | actives 40% (n = 4,900);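 active = thallium signal drop beyond 5 SD of the untreated control mean, on both duplicate plates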;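 note: plate controls were buffer only IC0 wells for no effect and SID17386958 at its maximal inhibitory level for full effect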
Active calls of the source: *; i = inactive; · = no result shown. An excerpt weighted towards active compounds, which were near 3.1% of everything screened.

SMILES | KCNK9 inh | hERG protect | KCNQ1 block | KCNQ1 act | KCNK3 block | KCNK9 inh conf | Kir21 sel | HEK293 Tl ctr
Cc1ccc(/C=C/C(=O)Nc2ccc(Oc3ccccc3)cc2)o1 | i | -11 | i | i | i | i | i | i
COC(=O)/C(=C\Nc1ccc(Oc2ccc(F)cc2F)nc1)NC(=O)c1ccccc1 | i | -3 | i | i | i | · | · | ·
C=CCNC(=S)N1N=C(c2ccco2)CC1c1ccco1 (stereo not drawn) | · | · | · | · | i | · | · | ·
CCC(SC1=NCCS1)C(=O)Nc1nnc(-c2ccccc2OC)s1 (stereo not drawn) | -10* | -7 | i | i | i | 30%* | i | 34%*
O=C(O)c1cc(S(=O)(=O)NC(Cc2c[nH]c3ccccc23)C(=O)O)ccc1Cl (stereo not drawn) | i | -6 | i | i | i | · | · | ·
Oc1ccccc1C=Nc1ccccc1-c1nc2ccccc2[nH]1 | i | -7 | i | i | i | · | · | ·
O=C(Oc1ccccc1)c1ccccc1C(=O)Oc1ccccc1 | · | · | · | · | i | · | · | ·
O=C1CCc2cccc(O)c2N1 | · | · | · | · | i | · | · | ·
O=C(O)c1ccc(N2C(=O)CC(N3C(=O)/C(=C/c4ccc(Cl)cc4)SC3=S)C2=O)cc1 (stereo not drawn) | i | -9 | i | i | i | i | i | i
CC1(C)CC(=O)C2=C(C1)c1c(ccc3ccccc13)NC2c1cc([N+](=O)[O-])cc([N+](=O)[O-])c1O (stereo not drawn) | i | -12 | i | i | i | · | · | ·
CC1CCN(C(=O)CSc2nc3cccnc3n2C)CC1 | i | -10 | i | i | i | · | · | ·
C=CCN(c1ccc(C(=O)NCCSc2ccccc2)cc1)S(C)(=O)=O | i | -7 | i | i | i | · | · | ·
Cc1cc(-n2c(C)cc(C(=S)N3CCOCC3)c2C)ccc1Br | i | -4 | i | i | i | · | · | ·
O=C(c1cccs1)C1CCCN(Cc2nc(Cc3ccccc3F)no2)C1 (stereo not drawn) | i | -10 | i | i | i | i | i | i
O=C(Nc1ccc(S(=O)(=O)Nc2ncccn2)cc1)c1cccc(S(=O)(=O)N2CCOCC2)c1 | i | -9 | i | i | i | · | · | ·
C=C(C)COc1ccc(-c2[nH]ncc2Oc2ccccc2OC)c(O)c1 | i | -8 | i | i | i | · | · | ·
Cc1cc(C(=O)N/N=C/c2cc(Br)c(Br)o2)n[nH]1 | i | -5 | i | i | i | · | · | ·
C=C(C)C(=O)N1CC2(CC(c3cccc(NC(=O)/C(C)=C\C)c3)=NO2)C[C@H]1C(N)=O (stereo partly drawn) | i | -6 | i | i | i | · | · | ·
CCCNC(=O)C12CCC(C)(c3nc4cc(C)c(C)cc4nc31)C2(C)C (stereo not drawn) | i | -8 | i | i | i | i | i | i
N#CCSc1nc2scc(-c3cccs3)c2c(=O)n1CCc1ccccc1 | i | -14 | i | i | i | · | · | ·
O=C(Nc1ccc(Cl)cc1F)c1cccc2ccccc12 | i | -3 | i | i | i | · | · | ·
CC(NC(=O)C(=O)N1CCOCC1)C(c1cccs1)N1CCN(c2ccccc2)CC1 (stereo not drawn) | i | -2 | i | i | i | · | · | ·
Cc1ccc(C)n1-c1nn(S(=O)(=O)c2cccc(C(F)(F)F)c2)c2cccc(F)c12 | -14* | 0 | i | i | i | 60%* | i | 30%*
CCOc1ccccc1OCCN1CCCC1 | i | -1 | i | i | i | · | · | ·
